Legend:
Mus musculus [1] = experiment: Analgesic activity in Albino mouse at 50 mg/kg, po assessed as thermal stimuli reaction time change after 1 hr by hot plate method relative to basal level; type: functional
Method in brief: (§1)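 Hot-plate at 52 °C ± 0.1 °C with a 60 s cut-off, six mice per group. Dosing was oral, 50 mg/kg in 2% Tween 80. Latency to paw licking or jumping was recorded before dosing and at 0.5, 1 and 2 h. Results are given as % change from the pre-drug value, with one-way ANOVA and Duncan's test (P < 0.05).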

Mus musculus [2] = experiment: Analgesic activity in Albino mouse at 50 mg/kg, po assessed as thermal stimuli reaction time change after 30 mins by hot plate method relative to basal level; type: functional; method in brief: as §1
Mus musculus [3] = experiment: Analgesic activity in Albino mouse at 50 mg/kg, po assessed as thermal stimuli reaction time change after 1 hr by hot plate method relative to indomethacin; type: functional
Mus musculus [4] = experiment: Analgesic activity in Albino mouse at 50 mg/kg, po assessed as thermal stimuli reaction time change after 2 hrs by hot plate method relative to basal level; type: functional; method in brief: as §1
Mus musculus [5] = experiment: Analgesic activity against visceral pain in Albino mouse assessed as acetic acid-induced writhing at 50 mg/kg, po after 30 mins; type: functional
Method in brief: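 Mice (20–25 g, acclimatized 1 week, 12 h light/dark, 21–23 °C) given compound orally at 50 mg/kg as a suspension in 2% Tween 80. Negative controls got water in Tween 80. Visceral pain measured as acetic acid-induced writhing; indomethacin 50 mg/kg was the reference.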

Mus musculus [6] = experiment: Analgesic activity against visceral pain in Albino mouse assessed as acetic acid-induced writhing at 50 mg/kg, po after 30 mins relative to indomethacin; type: functional
Rattus norvegicus [7] = experiment: Antiinflammatory activity in Albino rat assessed as inhibition of carrageenan-induced edema at 50 mg/kg, po after 5 hrs
Rattus norvegicus [8] = experiment: Antiinflammatory activity in Albino rat assessed as inhibition of carrageenan-induced edema at 50 mg/kg, po after 4 hrs
Rattus norvegicus [9] = experiment: Antiinflammatory activity in Albino rat assessed as inhibition of carrageenan-induced edema at 50 mg/kg, po after 1 hr
Rattus norvegicus [10] = experiment: Antiinflammatory activity in Albino rat assessed as inhibition of carrageenan-induced edema at 50 mg/kg, po after 3 hrs
Mus musculus [11] = experiment: Analgesic activity in Albino mouse at 50 mg/kg, po assessed as thermal stimuli reaction time change after 30 mins by hot plate method relative to indomethacin; type: functional
Mus musculus [12] = experiment: Analgesic activity in Albino mouse at 50 mg/kg, po assessed as thermal stimuli reaction time change after 2 hrs mins by hot plate method relative to indomethacin; type: functional
Rattus norvegicus [13] = experiment: Antiinflammatory activity in Albino rat assessed as inhibition of carrageenan-induced edema at 50 mg/kg, po after 2 hrs
Rattus norvegicus [14] = experiment: Antiinflammatory activity in Albino rat assessed as inhibition of carrageenan-induced edema at 50 mg/kg, po after 6 hrs

Compound	Activity (Mus musculus [1])	Activity (Mus musculus [2])	Activity (Mus musculus [3])	Activity (Mus musculus [4])	Activity (Mus musculus [5])	Activity (Mus musculus [6])	inhibition in vivo at 50 mg/kg (Rattus norvegicus [7])	inhibition in vivo at 50 mg/kg (Rattus norvegicus [8])	inhibition in vivo at 50 mg/kg (Rattus norvegicus [9])	inhibition in vivo at 50 mg/kg (Rattus norvegicus [10])	Activity (Mus musculus [11])	Activity (Mus musculus [12])	inhibition in vivo at 50 mg/kg (Rattus norvegicus [13])	inhibition in vivo at 50 mg/kg (Rattus norvegicus [14])
Cc1ccc(-c2c(S(=O)(=O)c3ccccc3)cnc3cc(-c4ccccc4)nn23)cc1	18.6%	15.2%	0.24	15.2%	28%	0.32	28.2%	22.6%	42.5%	36.4%	0.35	0.19	41%	15.5%
Cc1ccc(-c2c(S(=O)(=O)c3ccccc3)cnc3cc(-c4ccc(Br)cc4)nn23)cc1	56.4%	29%	0.73	56.4%	65.2%	0.76	31.7%	26.6%	74.1%	69.2%	0.67	0.7	72.6%	54.3%
Cc1ccc(-c2c(S(=O)(=O)c3ccccc3)cnc3ncnn23)cc1	5.3%	7.1%	0.06	0%	–	0	2.4%	3.3%	7.5%	4.4%	0.16	0	5.2%	1.9%
Cc1ccc(-c2c(S(=O)(=O)c3ccccc3)cnc3cc(C)nn23)cc1	16%	16%	0.21	5.3%	30%	0.35	8.1%	14%	25.8%	23.2%	0.37	0.07	25.2%	8.7%
Cc1ccc(-c2c(S(=O)(=O)c3ccccc3)cnc3c(Br)c(-c4ccccc4)nn23)cc1	78%	43.8%	1.02	68.4%	85.6%	0.99	0%	12.5%	65.5%	54.8%	1.02	0.84	61%	6.6%
O=S(=O)(c1ccccc1)c1cnc2cc(-c3ccc(Cl)cc3)nn2c1-c1ccc(Br)cc1	72.2%	33%	0.93	51.8%	66.7%	0.77	13.8%	18.6%	24.2%	24.8%	0.77	0.63	24.7%	13.2%
Cc1ccc(-c2c(S(=O)(=O)c3ccccc3)cnc3nc4ccccc4n23)cc1	23%	9.2%	0.3	21.5%	9.1%	0.1	0%	0%	7.3%	4.2%	0.21	0.26	5%	0%
O=S(=O)(c1ccccc1)c1cnc2ncnn2c1-c1ccc(Br)cc1	6.8%	5.4%	0.08	5.4%	10.8%	0.12	0.8%	1.3%	2.2%	1.6%	0.12	0.06	4.2%	0.9%
Cc1ccc(-c2cc3ncc(S(=O)(=O)c4ccccc4)c(-c4ccc(C)cc4)n3n2)cc1	67.1%	25%	0.87	57.5%	74.4%	0.86	17%	20%	54.6%	31.2%	0.58	0.71	42.6%	11.6%
Cc1cc2ncc(S(=O)(=O)c3ccccc3)c(-c3ccc(Br)cc3)n2n1	44.1%	27%	0.57	39.7%	56.4%	0.65	0%	0%	7.4%	4.4%	0.63	0.49	5.2%	0%
COc1ccc2c(c1)c(CC(=O)O)c(C)n2C(=O)c1ccc(Cl)cc1 [INDOMETHACIN]	77.2%	43%	–	81%	85.8%	–	28.4%	28.7%	77%	44%	–	–	56%	50%

— ChEMBL document CHEMBL1150421, “Synthesis and analgesic/anti-inflammatory evaluation of fused heterocyclic ring systems incorporating phenylsulfonyl moiety” (2008)
